Test results from ChEMBL document CHEMBL1154211, “Curcumin inhibits ACTH- and angiotensin II-stimulated cortisol secretion and Ca(v)3.2 current” (J Nat Prod, 2009).
Active and inactive are the calls of the source. No cut-off for these calls is given here.

Experiments:
[1] = Inhibition of ACTH-stimulated cortisol secretion in bovine AZF cells at 10 uM after 2 hrs by EIA; format: functional; details: Bos taurus
Method in brief: (§1)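 AZF cells were taken from steer adrenals and plated 24 h on fibronectin in serum-containing DMEM/F12 with antioxidants, then moved to serum-free supplemented DMEM/F12. They were exposed to ACTH(1–24) ± curcumin (1–20 µM) for 0.5, 2 or 24 h. Collected media were assayed for cortisol by EIA, in duplicate from duplicate samples, as mean ± SEM.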

[2] = test system: AZF; experiment: Inhibition of 8CPT-cAMP-induced cortisol secretion in bovine AZF cells at 1 to 20 uM after 1 hr by EIA; format: functional, cell-based; details: Bos taurus
Method in brief: (§2)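 Bovine adrenal zona fasciculata cells from 2–3-yr steers were plated on fibronectin-coated dishes in DMEM/F12 with 10% FBS and antioxidants for 24 h. They were then switched to serum-free DMEM/F12 with BSA, ascorbate, tocopherol, insulin and transferrin, and treated with 250 µM 8CPT-cAMP ± curcumin (1–20 µM). Medium cortisol was measured by EIA in duplicate from duplicate samples, as mean ± SEM.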

[3] = test system: AZF; experiment: Inhibition of Cav3.2 channel in bovine AZF cells at 5 uM by cell patch clamp assay; format: cell-based; details: Bos taurus
Method in brief: (§3)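 Whole-cell T-type Ca2+ currents were recorded from bovine AZF cells 2–12 h after plating (10–15 pF, <15 µm). The pipette held CsCl/BAPTA/MgATP at pH 7.2, and the bath held TEA-Cl with 20 mM Ca2+ at pH 7.4. Current was recorded in standard saline, then the cell was superfused with 5, 10 or 20 µM curcumin, and % inhibition of current amplitude was measured (n = 4–6).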

[4] = Inhibition of ACTH-induced StAR mRNA expression in bovine AZF cells at 10 uM after 24 hrs using [alpha32P]dCTP labeled probes by Northern blot analysis; format: functional; details: Bos taurus
Method in brief: (§4)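 Steer AZF cells ((5–8) × 10^6 per dish, fibronectin-coated) were plated 24 h with serum, then held in serum-free supplemented DMEM/F12. They were preincubated 10 min with curcumin (10 µM), then given 2 nM ACTH for 24 h. Total RNA (10 µg/lane) was run on a denaturing gel and Northern blotted with bovine CYP11a1 or StAR probes. Bands were quantified by phosphorimaging as % control, with 18S rRNA as loading reference and ≥2 experiments.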

[5] = Inhibition of 8CPT-cAMP-induced cortisol secretion in bovine AZF cells at 10 uM after 24 hrs by EIA; format: functional; details: Bos taurus; method in brief: as §2
[6] = test system: AZF; experiment: Inhibition of Cav3.2 channel in bovine AZF cells at 10 uM by cell patch clamp assay; format: cell-based; details: Bos taurus; method in brief: as §3
[7] = Inhibition of ACTH-stimulated cortisol secretion in bovine AZF cells at 10 uM after 2 4 hrs by EIA; format: functional; details: Bos taurus; method in brief: as §1
[8] = Inhibition of ACTH-stimulated cortisol secretion in bovine AZF cells after 24 hrs by EIA; format: functional, Bos taurus
[9] = Inhibition of ACTH-stimulated cortisol secretion in bovine AZF cells at 10 uM after 0.5 hrs by EIA; format: functional; details: Bos taurus; method in brief: as §1
[10] = test system: AZF; experiment: Inhibition of Cav3.2 channel in bovine AZF cells at 20 uM by cell patch clamp assay; format: cell-based; details: Bos taurus; method in brief: as §3
[11] = Induction of cortisol secretion in bovine AZF cells at 20 uM after 0.5 to 24 hrs by EIA relative to control; format: functional, Bos taurus
Method in brief: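 AZF cells from adrenal glands of 2–3 yr steers were plated 24 h on fibronectin in DMEM/F12 with 10% FBS, tocopherol, selenite and ascorbate. Medium was then switched to serum-free DMEM/F12 with BSA, ascorbate, tocopherol, insulin and transferrin, with or without compound, at 37 °C. Media were collected at 0.5, 2 and 24 h, and cortisol was measured by EIA (duplicates of duplicate samples, mean ± SEM).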

[12] = Inhibition of Ang2-stimulated cortisol secretion in bovine AZF cells at 20 uM after 2 hrs by EIA; details: Bos taurus
[13] = Inhibition of 8CPT-cAMP-induced cortisol secretion in bovine AZF cells at 10 uM after 1 hr by EIA; format: functional; details: Bos taurus; method in brief: as §2
[14] = target: T1, Potassium channel subfamily K member 2 (Bos taurus, UniProt Q8HY88); experiment: Inhibition of TREK-1 K(+) channel in bovine AZF cells; format: cell-based
T1 sequence (Q8HY88 whole entry): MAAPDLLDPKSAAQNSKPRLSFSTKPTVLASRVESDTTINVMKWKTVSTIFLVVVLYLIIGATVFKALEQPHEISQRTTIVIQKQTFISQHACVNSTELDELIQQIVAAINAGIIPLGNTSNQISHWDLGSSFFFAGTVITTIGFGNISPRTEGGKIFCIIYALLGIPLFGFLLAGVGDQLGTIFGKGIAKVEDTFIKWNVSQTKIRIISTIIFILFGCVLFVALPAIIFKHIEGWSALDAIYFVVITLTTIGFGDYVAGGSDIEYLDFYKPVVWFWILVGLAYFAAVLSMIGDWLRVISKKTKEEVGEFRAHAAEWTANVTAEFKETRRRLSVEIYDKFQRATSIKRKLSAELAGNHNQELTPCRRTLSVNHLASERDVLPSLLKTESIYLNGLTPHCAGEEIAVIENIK

[15] = Inhibition of ACTH-induced CYP11a1 mRNA expression in bovine AZF cells at 10 uM after 24 hrs using [alpha32P]dCTP labeled probes by Northern blot analysis; format: functional; details: Bos taurus; method in brief: as §4
[16] = Inhibition of ACTH-stimulated cortisol secretion in bovine AZF cells after 3 hrs by EIA; format: functional, Bos taurus
[17] = test system: AZF; experiment: Inhibition of ACTH-stimulated cortisol secretion in bovine AZF cells at 1 to 20 uM after 0.5 hrs by EIA; format: functional, cell-based; details: Bos taurus; method in brief: as §1

COc1cc(/C=C/C(=O)CC(=O)/C=C/c2ccc(O)c(OC)c2)ccc1O [CURCUMIN]
inhibition at 10 µM [1]: 92.4% | inhibition [2]: Active | inhibition [3]: 31.9% | inhibition at 10 µM [4]: 99% | inhibition at 10 µM [5]: 96.8% | inhibition [6]: 41% | inhibition at 10 µM [7]: 91% | inhibition (INH) [8]: 92% | inhibition at 10 µM [9]: 81.1% | inhibition [10]: 53.3% | fold change (FC) [11]: 2 | inhibition at 20 µM [12]: 94.5% | inhibition at 10 µM [13]: 92.9% | IC50 [14]: 930 nM | inhibition at 10 µM [15]: 59% | inhibition (INH) [16]: 89% | inhibition [17]: Active
